Source: article PMC11956031 (RSC Medicinal Chemistry, 2025)

Legend:
[1] = test system: HCT-15 (colorectal) cancer cells; assay: MTT cytotoxicity, HCT-15 cells, 72 h; type: cell-based, human; conditions: read-out: IC50 HCT-15, 72 h incubation
Summary of the method: (§1)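 Cells kept in log phase at 37 °C, 5% CO2, 10% FCS, 2 mM L-glutamine; RPMI-1640 for HCT-15, PSN-1, NTERA-2, 2008 and C13*; DMEM for MDA-MB-231 and HEK293; F-12 HAM's for CHO. C13* selected from 2008 with low-dose cisplatin. 72 h exposure, 0.5% final DMSO. IC50 at 570 nm vs untreated by 4-PL. RF = C13*/2008 IC50; panel average of IC50s.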

[2] = test system: MDA-MB-231 (breast) cancer cells; assay: MTT cytotoxicity, MDA-MB-231 cells, 72 h; type: cell-based, human; conditions: read-out: IC50 MDA-MB-231, 72 h incubation
Summary of the method: as §1

[3] = test system: human embryonic kidney (HEK-293) cells; assay: MTT cytotoxicity, non-tumor HEK-293 cells; type: cell-based; conditions: read-out: IC50 HEK-293, 72 h incubation
Summary of the method: as §1

[4] = test system: 2008 (ovarian) cancer cells; assay: MTT cytotoxicity, 2008 cells, 72 h; type: cell-based, human; conditions: read-out: IC50 2008, 72 h incubation
Summary of the method: as §1

[5] = test system: C13* cancer cells (ovarian, resistant to cisplatin); assay: MTT cytotoxicity, cisplatin-resistant C13* cells, 72 h; type: cell-based, human
Summary of the method: as §1

[6] = test system: NTERA-2 cancer cell spheroids; assay: 3D spheroids APH assay, NTERA-2; type: cell-based, human; conditions: read-out: IC50 3D spheroids NTERA-2, 72 h incubation
Summary of the method: (§2)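 2.5 × 10^3 2008 or NTERA-2 cells per well grown as spheroids in phenol red-free F-12 HAM's with 10% FCS and 20% methyl cellulose stock. Treated 72 h; DMSO stocks, 0.5% final DMSO; cisplatin from 0.9% NaCl. Viability by modified acid phosphatase assay. IC50 from 405 nm absorbance vs untreated, 4-PL fit.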

[7] = test system: NTERA-2 (embryonal) cancer cells; assay: MTT cytotoxicity, NTERA-2 cells, 72 h; type: cell-based, human; conditions: read-out: IC50 NTERA-2, 72 h incubation
Summary of the method: as §1

[8] = test system: 2008 cancer cell spheroids; assay: 3D spheroids APH assay, 2008; type: cell-based, human; conditions: read-out: IC50 3D spheroids 2008, 72 h incubation
Summary of the method: as §2

[9] = test system: PSN-1 (pancreatic) cancer cells; assay: MTT cytotoxicity, PSN-1 cells, 72 h; type: cell-based, human; conditions: read-out: IC50 PSN-1, 72 h incubation
Summary of the method: as §1

[10] = test system: Chinese hamster ovary (CHO) cells; assay: MTT cytotoxicity, non-tumor CHO cells; type: cell-based; conditions: read-out: IC50 CHO, 72 h incubation
Summary of the method: as §1

## N.N.[Cl][Pt][Cl] [Cisplatin, cisplatin]
[1]
  IC50: 14 ± 2 µM
[2]
  IC50: 22 ± 4 µM
[3]
  IC50: 14 ± 3 µM
[4]
  IC50: 2 ± 1 µM
[5]; in brackets, ratio IC50 resistant C13* / sensitive 2008 cells
  resistance factor (RF): 11.7
[5]; read-out: IC50 C13*, 72 h incubation, MTT, cisplatin-resistant cells
  IC50: 25 ± 2 µM
[6]
  IC50: 50 ± 5 µM
[7]
  IC50: 15 ± 3 µM
[8]
  IC50: 13.9 ± 0.8 µM
[9]
  IC50: 12 ± 3 µM
[10]
  IC50: 29 ± 3 µM
